# STAT1 activator – STAT1 signaling activation; activation (% of control), % at 5.5 µM; NIH 3T3 STAT1-luciferase reporter, IFN-gamma, luminescence; 100% = IFN-gamma alone, no compound; 200,000 compounds, 2.6% hits; AID 932;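 active = activation above the screen-wide mean activation plus 3 SD, cut at about 130% in these data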;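 note: raw ratio to IFN-gamma control signal so 100% means no change and 0% no light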
# STAT3 inh – inhibitors of IL-6 induced STAT3 signaling | U3A cells, IL-6 STAT3-luciferase reporter, luminescence; host cell line lacks STAT1 | inhibition, % at 5.5 µM | 190,000 compounds, 0.89% hits | AID 862;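 active = inhibition above the mean inhibition across all screened compounds plus 3 SD, cut at about 44% in these data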;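 note: 0% = DMSO only wells and 100% = 100 µM nifuroxazide control wells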
# STAT1 inh – reduces IFN-gamma driven STAT1 reporter signal; NIH 3T3 STAT1-luciferase reporter, luminescence; inhibition, % at 5.5 µM; 200,000 compounds, 0.35% hits;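 active = inhibition above a set limit, the mean inhibition across all tested compounds plus 3 SD, cut at about 34% in these data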;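 note: 0% = IFN-gamma with DMSO and 100% = IFN-gamma with 300 µM nifuroxazide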
# APP 5'UTR act – activates APP 5'UTR luciferase reporter; 190,000 compounds, 1% hits; SH-SY5Y APP 5'UTR luciferase reporter, luminescence; zero percent = DMSO vehicle wells; activation, % at 2 µM;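 active = activation above a set limit, based on mean plus 3 SD of controls, cut at about 140% in these data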
# NF-kB expr up – raises NF-kB expression in human neuronal cells; 190,000 compounds, 1.6% hits; AID 1239; fold change at 12.5 µM; NF-kB reporter expression; hits give high values; in the data active = fold change above about 3.3
# STAT3 activator – STAT3 signaling activation. U3A cells, IL-6 STAT3-luciferase reporter, luminescence; 100% = signal with IL-6 EC80 alone. activation (% of control), % at 5.6 µM. 190,000 compounds, 0.91% hits. AID 871;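 active = activation above the screen-wide mean of compound activation plus 3 SD, cut at about 130% in these data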;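 note: 0% = background luminescence of wells with medium and substrate only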
#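 Test system: STAT3-luciferase reporter U3A cells; Detection: reporter luminescence signal; Times: 1 h compound pre-exposure, 6 h IL-6 stimulation, 37 °C; Benchmarks: IL-6-only high control; Also added: IL-6 stimulus at 33 ng/mL final.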
# * hit, by the source's call; nt = no result shown. A selection: hits, their analogues and other compounds. The true share with any hit is near 4.9%.
SMILES,STAT1 activator,STAT3 inh,STAT1 inh,APP 5'UTR act,NF-kB expr up,STAT3 activator
Cc1nnc(NC(=O)C2COc3ccccc3O2)s1 (stereo not given),129*,-14,-33,19,1.6,116
COc1cc(/C(C)=N/NC(=O)CSc2nncn2C)ccc1OCc1ccccc1Cl,129*,11,-32,27,1,91
Brc1ccccc1-n1nnc(-c2nccs2)n1,133*,nt,-34,127,3.9*,nt
Cc1noc(C)c1COC(=O)[C@@H](NC(=O)c1ccccc1)C(C)C,93,0,7,2,1.1,104
Cc1c(C(=O)NCc2ccoc2)oc2ccc3c(c12)C(=O)CC(C)(C)O3,146*,-1,-49,120,3.9*,106
Cc1ccc2nc(SCC(=O)c3cc(C)n(C)c3C)[nH]c2c1,101,23,-1,5,3.4*,84
O=C(NCC1COc2ccccc2O1)c1ccc(NC(=O)c2ccco2)cc1 (stereo not given),103,5,-3,3,1.1,99
COc1cccc(/C=N/Nc2ccc(C(=O)O)cc2)c1O,17,100*,91*,-80,0.62,15
COCCn1c(C)cc(/C=C2/NC(=O)N(c3cccc(Cl)c3)C2=O)c1C,138*,10,-43,57,0.97,98
Cc1ccc(C(=O)O/N=C(\N)c2ccc(Br)cc2)cc1,137*,18,-40,36,3.8*,91
O=C(C1COc2ccccc2O1)N1CCc2ccccc2C1 (stereo not given),109,21,-10,3,1.5,84
COc1ccc(-c2csc(Nc3ccc(S(N)(=O)=O)cc3)n2)cc1,104,30,-5,nt,0.84,75
O=C1NCCCC2c3cc(O)c4ccccc4c3OC12N1CCCCC1 (stereo not given),106,63*,-6,-11,0.56,47
Cc1ccc(NC(=O)c2ccc3snnc3c2)cc1,147*,10,-52,78,3.1,93
COc1ccc(-c2nnc(SC(C)C(=O)NNC(=O)c3ccc(C)cc3)o2)cc1 (stereo not given),86,0,16,-2,1.4,102
Cc1cc(C(=O)Nc2cccc(C(=O)O)c2)oc1C,49,87*,55*,-2,7*,31
Cc1cc(C)n2nc3ccccc3c2n1,102,-19,-3,-9,1.5,120
CC1=NN(c2cccc(C(=O)O)c2)C(=O)/C1=C\C=C/c1ccccc1,88,5,11,-9,1.8,103
Cc1nn2c3ccccc3nc2c2ccccc12,115,-41,-21,-6,1.1,134*
CNS(=O)(=O)c1ccc2c(c1)oc(=O)c1cc(S(=O)(=O)NC)ccc12,107,7,-8,9,1,96
N#CCC(=O)NCCCc1ccccc1,103,23,-3,-3,1.2,82
CNC(=O)/C(C#N)=C/c1ccc(-c2ccc(Cl)cc2)o1,142*,10,-44,58,1.9,94
CC(C)(C)n1ncc2c(=O)n(CC(=O)OCc3ccccc3)cnc21,105,35,-5,68,0.3,74
COc1ccc(CC(=O)NNC(=S)Nc2ccccc2)cc1Cl,104,1,-8,-1,1.1,103
CC(C)(C)SCCNC(=O)c1ccccc1,139*,-24,-30,nt,1.8,120
SMILES,STAT1 activator,STAT3 inh,STAT1 inh,APP 5'UTR act,NF-kB expr up,STAT3 activator
O=C(NCCSc1ccccc1)c1cncc(Br)c1,110,-9,-11,37,2.3,111
Cc1cc(/C=C2/SC(=S)N(c3cccc(Cl)c3)C2=O)c(C)n1-c1cccnc1,86,67*,19,-6,nt,44
Cc1cc(C)n(C(=O)COc2ccc([N+](=O)[O-])cc2)n1,97,-3,4,-6,1.4,106
Fc1cccc(/C=N/Nc2nc3ccccc3[nH]2)c1,141*,12,-44,133,2,90
Cc1ccc2oc(-c3cccc(N)c3)nc2c1,92,27,8,158*,8.9*,84
CCC(=O)Oc1ccc2oc(=O)cc(C)c2c1,100,-8,0,-5,1.3,110
O=c1c2ccccc2nnn1CSc1nc2ccccc2[nH]1,135*,-2,-38,66,2.2,98
O=C(Cn1ccc(C(F)(F)F)n1)Nc1cccc(S(=O)(=O)N2CCCCC2)c1,98,8,1,-7,0.95,96
CC1CCCC/C1=N\NC(=S)Nc1cccnc1 (stereo not given),102,5,-4,26,4.9*,97
Cc1cc(/C=C2\NC(=O)N(Cc3ccc(Cl)cc3)C2=O)c(C)n1C,94,-50,6,4,1.2,139*
CC(=O)Nc1ccccc1OCc1nnc(-c2ccc(Cl)cc2)o1,110,14,-12,10,1.3,92
Cc1cccc2nc(CSc3nnc4ccccn34)cn12,137*,-8,-40,94,2.7,107
O=c1c(-c2n[nH]c(=S)o2)cccn1Cc1ccccc1,92,6,9,1,1.3,95
Cc1ccc(CSc2nnc(SCC(=O)N/N=C/c3c[nH]c4ccccc34)s2)cc1,131*,20,-35,-37,1.1,92
CCOC(=O)C1(Cc2ccccc2)CCCN(Cc2ccc(OCCO)cc2)C1 (stereo not given),95,13,4,14,1.1,92
Oc1ccc(CN2CCN(c3ccccc3)CC2)c2cccnc12,93,-11,2,7,0.85,112
Cc1ccc2ncccc2c1NS(=O)(=O)c1ccccc1,96,2,4,12,0.84,101
OCCn1c(Cl)nc2ccccc21,94,0,-1,7,1.3,101
Oc1ccc(N2CCN(c3ncnc4sc5c(c34)CCC5)CC2)cc1,85,22,16,11,3.4*,86
O=C(Nc1ccc(F)cc1)c1nsc(Cl)c1Cl,138*,-32,-47,127,5*,130
Cc1onc(-c2ccccc2Cl)c1-c1nc(-c2ccncc2)no1,110,2,-11,-5,0.89,101
O=C(CSc1nc2ccccc2[nH]1)N1CCCCC1,130*,10,-33,44,2.2,94
CCCCCCc1ccc(-c2ncc(N)cn2)cc1,139*,3,-42,70,4.4*,100
O=C(O)c1ccccc1Nc1ccccc1C(=O)O,99,4,1,-2,1.1,100
O=C(Nc1ccc(N2CCCCC2)cc1)c1ccc2ccccc2n1,144*,-27,-48,85,2.5,124
CCCCCCSc1nsc(NC(=O)CC(C)C)n1,107,9,-8,42,1.4,96
CNC(=O)c1ccc(-c2ccc(OC)cc2)s1,138*,17,-42,99,4.6*,88

# Compound activity deposited in PubChem BioAssay by several laboratories.
